In ChEMBL document CHEMBL4011621, “A Novel Series of Highly Potent Small Molecule Inhibitors of Rhinovirus Replication” (J Med Chem, 2017):

Legend:
rhinovirus B14 = test: Antiviral activity against Human rhinovirus B14 infected in human H1HeLa cells assessed as protection against virus induced cytopathic effect after 3 days by MTT assay; assay type: functional, cell-based; conditions: Rhinovirus B, H1-HeLa, 72 h
rhinovirus A21 = test: Antiviral activity against Human rhinovirus A21 infected in human H1HeLa cells assessed as protection against virus induced cytopathic effect after 3 days by MTT assay; assay type: functional, cell-based; conditions: Rhinovirus A, H1-HeLa, 72 h
Summary of the method: (§1)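 CPE-reduction assay in H1HeLa cells plated 2 d before. Equal volumes of virus and compound were added and held at 33 °C for 3 d under CO2. Supernatant was removed, then MTT was added for 1 h at 37 °C. Formazan was dissolved and read at 540 nm against a 690 nm reference. Survival was scaled between uninfected untreated wells (100%) and virus-only wells (0%); mean ± SD, three experiments.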

[1] = Cytotoxicity aganist human HeLa cells assessed as decrease in cell viability after 2 days by MTT assay; assay type: cell-based
Poliovirus 3 = test: Antiviral activity against Human poliovirus 3 infected in human HeLa cells assessed as protection against virus induced cytopathic effect after 2 days by MTT assay; assay type: functional, cell-based; conditions: Enterovirus C, 48 h
Summary of the method: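 HeLa cells; MTT-based CPE reduction. Virus and compound added in equal volumes, incubated 37 °C for 2 d in CO2. Supernatant removed, MTT 1 h at 37 °C, formazan dissolved, absorbance 540 nm (690 nm reference). Uninfected untreated wells = 100% survival, virus-only = 0%. EC50 = 50% inhibition; means ± SD, three experiments.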

[2] = Cytotoxicity against human H1HeLa cells assessed as decrease in cell viability after 3 days by MTT assay; assay type: cell-based, H1-HeLa
[3] = Selectivity index, ratio of CC50 for human H1HeLa cells to EC50 for Human rhinovirus A21 infected in human H1HeLa cells; assay type: toxicity, cell-based; conditions: read-out: Ratio CC50/EC50
Summary of the method: (§2)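 H1HeLa cells plated 2 d ahead; virus plus compound (equal volumes) incubated 33 °C, 3 d, CO2. MTT 1 h at 37 °C, A540/A690. Survival scaled between uninfected untreated (100%) and virus-only (0%) wells to give EC50. CC50 = 50% cell death by MTT in H1HeLa. SI = CC50/EC50; at least three independent experiments.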

[4] = Selectivity index, ratio of CC50 for human H1HeLa cells to EC50 for Human rhinovirus A71 infected in human H1HeLa cells; assay type: toxicity, cell-based; conditions: read-out: Ratio CC50/EC50; summary of the method: as §2
[5] = Selectivity index, ratio of CC50 for human HeLa cells to EC50 for human poliovirus 3 infected in human HeLa cells; assay type: toxicity, cell-based; conditions: read-out: Ratio CC50/EC50
Summary of the method: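 SI = CC50/EC50 in HeLa cells. CC50 = 50% cell death by MTT. EC50 = 50% inhibition of PV3 CPE by MTT after 2 d at 37 °C, survival scaled to uninfected (100%) and virus-only (0%) wells. At least three independent experiments.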

[6] = Antiviral activity against Human rhinovirus A71 infected in human H1HeLa cells assessed as protection against virus induced cytopathic effect after 3 days by MTT assay; assay type: functional, cell-based; conditions: Rhinovirus A, H1-HeLa, 72 h; summary of the method: as §1
[7] = Selectivity index, ratio of CC50 for human H1HeLa cells to EC50 for Human rhinovirus B14 infected in human H1HeLa cells; assay type: toxicity, cell-based; conditions: read-out: Ratio CC50/EC50; summary of the method: as §2

| SMILES | EC50 (rhinovirus B14) [µM] | EC50 (rhinovirus A21) [µM] | CC50 at 48 h [1] [µM] | EC50 (Poliovirus 3) [µM] | CC50 at 72 h [2] [µM] | selectivity ratio [3] | selectivity ratio [4] | selectivity ratio [5] | EC50 [6] [µM] | selectivity ratio [7] |
| --- | --- | --- | --- | --- | --- | --- | --- | --- | --- | --- |
| CCC(C)OC(=O)c1ccc2ccc(Oc3ccnc(C(=O)NC)c3)cc2c1 (stereo unspecified) | > 16 | 0.41 | 9 | 0.35 | 16 | 39 | 1200 | 26 | 0.013 |  |
| CCOC(=O)c1sc2cc(OC)ccc2c1C | > 100 | > 100 | > 100 | 1.8 | > 100 |  | > 26 | > 56 | 3.8 |  |
| CNC(=O)c1cc(Oc2ccc3ccc(C(=O)Oc4ccccc4)cc3c2)ccn1 | > 100 | > 100 | > 100 | 60.1 | > 100 |  | > 12 | > 1.7 | 8.27 |  |
| CCOC(=O)c1cc2ccc(O)cc2s1 | > 52.3 | > 52.3 | 46.9 | > 46.9 | 52.3 |  | 5.9 |  | 8.9 |  |
| CCOC(=O)c1cc2ccc(OC)cc2s1 | > 70.9 | > 70.9 | 44.4 | 13.1 | 70.9 |  | 14 | 3.4 | 5.1 |  |
| CNC(=O)c1cc(Oc2ccc3c(C)c(C(=O)N(C)C)sc3c2)ccn1 | > 42.5 | > 42.5 | 44.4 | > 44.4 | 42.5 |  |  |  | > 42.5 |  |
| CCOC(=O)c1cc2cc(Oc3ccnc(C(=O)NC)c3)ccc2cc1O | > 100 | 0.41 | > 100 | 0.18 | > 100 | > 240 | > 340 | > 560 | 0.29 |  |
| CNC(=O)c1cc(Oc2ccc3c(C)c(C(=O)OC(C)C)[nH]c3c2)ccn1 | > 14.6 | 2.5 | 8.4 | 0.072 | 14.6 | 5.8 | 7.7 | 120 | 1.9 |  |
| CNC(=O)c1cc(Oc2ccc3cc(C(=O)OC)sc3c2)ccn1 | > 100 | 75.6 | 68.3 | > 68.3 | > 100 | > 1.3 | > 22 |  | 4.6 |  |
| CCOC(=O)c1sc2cc(Oc3ccnc(C(=O)NC)c3)ccc2c1N | > 0.11 | > 0.11 | 0.45 | > 0.45 | 0.11 |  |  |  | > 0.11 |  |
| CCOC(=O)c1sc2cc(O)ccc2c1C | > 82 | > 82 | 46.6 | 9.4 | 82 |  |  | 5 | > 82 |  |
| COc1ccc(OCc2ccc(COc3c(Cl)cccc3Cl)cc2)c(Cl)c1 | > 100 | 2 | 16 | 0.08 | > 100 | > 50 | > 400 | 200 | 0.25 |  |
| CCOC(=O)c1cc2ccc(Oc3ccccc3)cc2s1 | 68.6 | 51.1 | 90.1 | > 90.1 | > 100 | > 2 | > 36 |  | 2.8 | > 1.5 |
| CNC(=O)c1cc(Oc2ccc3c(C)c(C(=O)O)sc3c2)ccn1 | > 100 | > 100 | > 100 | > 100 | > 100 |  |  |  | > 100 |  |
| CNC(=O)c1cc(Oc2ccc3c(C)c(C(=O)OCc4ccccc4)sc3c2)ccn1 | > 18.8 | 0.55 | 18.1 | 0.34 | 18.8 | 34 | 13 | 53 | 1.4 |  |
| CCOC(=O)c1sc2cc(Oc3ccnc(C(=O)NC)c3)ccc2c1Cl | 11.7 | 1.7 | 45.6 | > 45.6 | 46.9 | 28 | 17 |  | 2.7 | 4 |
| CCOC(=O)c1cc2ccc(Oc3ccnc(C(=O)NC)c3)cc2o1 | > 100 | 66 | > 100 | > 100 | > 100 | > 1.5 | > 71 |  | 1.4 |  |
| CNC(=O)c1ccc(Oc2ccc3c(C)c(C(=O)OC(C)C)sc3c2)cn1 | > 7.6 | 3.3 | 12.9 | > 12.9 | 7.6 | 2.3 | 4.5 |  | 1.7 |  |
| CCNC(=O)c1sc2cc(Oc3ccnc(C(=O)NC)c3)ccc2c1C | > 100 | > 100 | > 100 | > 100 | > 100 |  |  |  | > 100 |  |
| CCOC(=O)c1sc2cc(Oc3ccnc(C(=O)OC)c3)ccc2c1C | > 24.9 | > 24.9 | 26.2 | > 26.2 | 24.9 |  | 1.7 |  | 15 |  |
| CCOC(=O)c1sc2cc(Oc3ccccc3)ccc2c1C | > 100 | 1 | 47.6 | > 47.6 | > 100 | > 100 | > 59 |  | 1.7 |  |
| CCOC(=O)c1cc2ccc(Oc3ccncc3)cc2s1 | > 42.4 | > 42.4 | 43.9 | > 43.9 | 42.4 |  | 5.8 |  | 7.3 |  |
